Reference: ChEMBL document CHEMBL4177543, “Biseokeaniamides A, B, and C, Sterol O-Acyltransferase Inhibitors from an Okeania sp. Marine Cyanobacterium” (J Nat Prod, 2017)
The source made the active and inactive calls. No cut-off for these calls is given here. Non-standard residues stand in square brackets, D forms with d. Residues, ends and D or L forms follow the SMILES beside them. *: point of attachment. NMeF = CN[C@@H](Cc1ccccc1)C(=O)O; NMeV = CN[C@H](C(=O)O)C(C)C; Butyryl = CCCC(=O)*; X1 = CN(Cc1nccs1)*

Key:
[1] = target: T1, Sterol O-acyltransferase 2 (Chlorocebus aethiops, UniProt O77759); assay: Inhibition of African green monkey SOAT2 expressed in CHO cells assessed as reduction in neutral lipid synthesis incubated for 6 hrs using [1-14C]oleic acid by thin-layer chromatography; type: cell-based
T1 sequence (O77759 whole entry): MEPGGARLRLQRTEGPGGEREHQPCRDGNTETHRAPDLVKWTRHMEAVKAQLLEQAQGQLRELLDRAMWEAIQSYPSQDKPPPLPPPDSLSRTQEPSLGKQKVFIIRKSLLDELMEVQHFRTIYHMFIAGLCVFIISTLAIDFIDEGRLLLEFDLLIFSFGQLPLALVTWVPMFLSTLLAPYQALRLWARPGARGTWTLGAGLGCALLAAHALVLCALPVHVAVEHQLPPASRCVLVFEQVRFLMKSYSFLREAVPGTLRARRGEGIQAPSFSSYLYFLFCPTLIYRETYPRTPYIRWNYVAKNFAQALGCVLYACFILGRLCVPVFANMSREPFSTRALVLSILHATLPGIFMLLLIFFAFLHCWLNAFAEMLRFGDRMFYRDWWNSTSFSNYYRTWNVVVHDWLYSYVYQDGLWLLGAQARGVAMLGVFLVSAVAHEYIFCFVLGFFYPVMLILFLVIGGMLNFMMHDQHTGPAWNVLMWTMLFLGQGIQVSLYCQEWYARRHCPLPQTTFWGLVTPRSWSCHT
Outline: (§1)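 CHO cells stably expressing monkey SOAT1 or SOAT2 in Ham's F-12 with 10% FBS, plated 1.25 × 10^5 cells/well, recovered overnight, ≥80% confluent. Sample added from 0–1 mg/mL MeOH stocks together with [1-14C]oleic acid (1 nmol) for 6 h at 37 °C. Lipids Bligh–Dyer extracted and separated by TLC; [14C]cholesteryl ester quantified vs control. IC50 from duplicated experiments.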

[2] = target: T1, Sterol O-acyltransferase 2; assay: Inhibition of African green monkey SOAT2 expressed in CHO cell microsomal fractions assessed as reduction in neutral lipid synthesis incubated for 5 mins using [1-14C]oleoyl-CoA by thin-layer chromatography
[3] = target: T2, Sterol O-acyltransferase 1 (Chlorocebus aethiops, UniProt O77760); assay: Inhibition of African green monkey SOAT1 expressed in CHO cell microsomal fractions assessed as reduction in neutral lipid synthesis incubated for 5 mins using [1-14C]oleoyl-CoA by thin-layer chromatography
T2 sequence (O77760 whole entry): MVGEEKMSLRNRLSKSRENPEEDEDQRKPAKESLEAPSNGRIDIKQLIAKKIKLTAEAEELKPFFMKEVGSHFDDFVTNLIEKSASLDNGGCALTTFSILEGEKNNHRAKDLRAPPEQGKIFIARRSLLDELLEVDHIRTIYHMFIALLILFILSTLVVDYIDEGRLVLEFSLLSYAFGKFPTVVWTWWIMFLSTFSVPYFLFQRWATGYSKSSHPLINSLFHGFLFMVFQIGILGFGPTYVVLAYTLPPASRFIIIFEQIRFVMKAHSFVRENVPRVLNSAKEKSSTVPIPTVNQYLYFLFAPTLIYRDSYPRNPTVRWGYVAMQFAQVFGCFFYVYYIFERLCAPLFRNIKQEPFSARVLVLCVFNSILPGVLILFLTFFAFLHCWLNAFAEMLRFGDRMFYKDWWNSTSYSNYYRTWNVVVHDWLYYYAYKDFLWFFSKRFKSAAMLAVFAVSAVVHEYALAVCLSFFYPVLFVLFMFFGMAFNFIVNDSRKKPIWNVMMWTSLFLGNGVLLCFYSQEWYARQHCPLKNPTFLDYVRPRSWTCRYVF

[4] = target: T2, Sterol O-acyltransferase 1; assay: Inhibition of African green monkey SOAT1 expressed in CHO cells assessed as reduction in neutral lipid synthesis incubated for 6 hrs using [1-14C]oleic acid by thin-layer chromatography; type: cell-based; outline: as §1
[5] = tested on: HeLa; assay: Growth inhibition of human HeLa cells incubated for 72 hrs by MTT assay; type: functional, cell-based
Outline: (§2)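 HeLa (DMEM) or HL60 (RPMI) cells, 10% heat-inactivated FBS, 37 °C, 5% CO2. HeLa seeded 2 × 10^4 cells/well and cultured overnight; HL60 seeded 1 × 10^5 cells/well. Exposed to a range of concentrations for 72 h; proliferation read by MTT; IC50 reported.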

[6] = tested on: HL-60; assay: Growth inhibition of human HL60 cells incubated for 72 hrs by MTT assay; type: functional, cell-based; settings: HL-60, 72 h; outline: as §2
[7] = tested on: HeLa; assay: Induction of cell killing in human HeLa cells assessed as reduction in cell viability at 1 to 30 uM incubated for 48 hrs in presence of 50 uM Z-VAD-FMK by trypan blue dye exclusion method; type: functional, cell-based
Outline: (§3)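 HeLa seeded 4 × 10^4 cells/well, cultured overnight, then preincubated 30 min with or without 50 μM Z-VAD-FMK. Compound added at various concentrations for 48 h. Cells stained with 0.8 mg/mL trypan blue; viability from counts of stained (dead) cells. Mean ± SD of quadruplicates.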

[8] = tested on: HeLa; assay: Induction of cell killing in human HeLa cells assessed as reduction in cell viability at 1 to 30 uM incubated for 48 hrs by trypan blue dye exclusion method; type: functional, cell-based; outline: as §3
[9] = tested on: HeLa; assay: Induction of apoptosis in human HeLa cells assessed as induction of caspase-3 activation incubated for 24 hrs using Ac-DEVD-pNA as substrate by spectrophotometry; type: functional, cell-based
Outline: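 Exponentially growing HeLa, 2 × 10^6 cells per 60 mm dish, incubated 12 h at 37 °C, then treated 24 h. Cells washed in cold PBS, lysed by three freeze–thaw cycles plus 15 min on ice, and clarified at 15000g. Lysate incubated with Ac-DEVD-pNA, 37 °C, 4 h; p-nitroaniline read at 405 nm. Activity relative to 1% MeOH control; triplicates; tunicamycin positive control.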

| IC50 [1] | IC50 [2] | IC50 [3] | IC50 [4] | IC50 [5] | IC50 [6] | SMILES | Activity [7] | Activity [8] | Activity [9] |
| --- | --- | --- | --- | --- | --- | --- | --- | --- | --- |
| 1.5 µM | 1.8 µM | 0.9 µM | 2.5 µM |  |  | COc1c([C@H](CC(C)C)OC(C)=O)ccc2c1C(=O)OCc1cc(C)cc(O)c1O2 |  |  |  |
| 9.6 µM | > 32 µM | 11 µM | > 12 µM | 43 µM | > 100 µM | CCCC(=O)N[C@H](C(=O)N1CCC[C@H]1C(=O)N(C)[C@@H](Cc1ccccc1)C(=O)N[C@@H](CC(C)C)C(=O)N(C)[C@H](C(=O)N(C)Cc1nccs1)C(C)C)C(C)C (Butyryl-VP[NMeF]L[NMeV]-X1) |  |  |  |
| 2.5 µM | 9.9 µM | 6.8 µM | 6.9 µM | 4.5 µM | 19 µM | CCCC(=O)N(C)[C@H](C(=O)N1CCC[C@H]1C(=O)N(C)[C@@H](Cc1ccccc1)C(=O)N[C@@H](CC(C)C)C(=O)N[C@H](C(=O)N(C)Cc1nccs1)C(C)C)C(C)C (Butyryl-[NMeV]P[NMeF]LV-X1) | inactive | Active | Dose-dependent effect |
| 1.3 µM | 9.6 µM | 1.8 µM | 1.8 µM | 29 µM | 30 µM | CCCC(=O)N(C)[C@H](C(=O)N1CCC[C@H]1C(=O)N(C)[C@@H](Cc1ccccc1)C(=O)N[C@@H](CC(C)C)C(=O)N(C)[C@H](C(=O)N(C)Cc1nccs1)C(C)C)C(C)C (Butyryl-[NMeV]P[NMeF]L[NMeV]-X1) |  |  |  |
